ChEMBL document CHEMBL3286203, “Reactive oxygen species (ROS) inducible DNA cross-linking agents and their effect on cancer cells and normal lymphocytes” (J Med Chem, 2014)

Test: Drug level in phosphate buffer treated with 40 mM N,N-Bis(2-chloroethyl)-4-(4,4,5,5-tetramethyl-1,3,2-dioxaborolan-2-yl)aniline after 30 mins by 1H-NMR analysis in presence of H2O2
Assay type: physicochemical
Details: 0.5 h
Procedure, shortened: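 1H NMR of the boronate mustard (40 mM) with H2O2 (60 mM), 30 min after H2O2 addition. Solvent was 400 mM phosphate buffer pH 8 (50 μL) in DMSO-d6 (450 μL). Read-out is conversion to the activated product.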

CC1(C)OB(c2ccc(N(CCCl)CCBr)cc2)OC1(C)C
Drug metabolism: metabolite_detected
